Screens (PubChem BioAssay)
In the library only some 1.8% were active in any assay of this set; here they are far more common.
rRNA inh HTS = selective bacterial rRNA inhibition in E. coli; E. coli WT GFP vs humanized-ribosome RFP mutants, fluorescence, 24 h; hits give low values; DMSO median 0, no signal -100; GFP signal change (wild-type ribosome), % (concentration not given with the values); 350,000 compounds, 1.6% hits; AID 720706;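 active = significant combined selectivity score with lowered wild-type GFP, culture density cut under 30%, mutant RFP and density less affected; inactive = any of these conditions unmet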
Cneo AK release = causes C. neoformans cell lysis; adenylate kinase release luminescence, 4 h; normalised: neutral wells 0, clomiphene wells 100; lysis activity, % at 15 µM; 360,000 compounds, 0.2% hits;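 active = mean lysis activity across replicates of at least 80%, whatever share of replicates individually reach that level; inactive = mean lysis activity below 80%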
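Material: C. neoformans cells; Schedule: 4 h static compound exposure, 37 °C, read 1 h post-reagent; Measured by: adenylate kinase release luminescence; Read-out: signal increase indicating cell lysis; Controls: Clomiphene as positive lysis control.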
DAGLB inh = blocks human DAGLB lipase activity; HEK293T DAGLB membrane lysate, EnzChek fluorogenic substrate; inhibition, % at 5.17 µM; 340,000 compounds, 0.059% hits; AID 504411; in the data active = inhibition above about 34%;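 note: 0% = enzyme with vehicle and 100% = wells lacking enzyme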
Target sequence (Q8NCG7 whole entry, looked up): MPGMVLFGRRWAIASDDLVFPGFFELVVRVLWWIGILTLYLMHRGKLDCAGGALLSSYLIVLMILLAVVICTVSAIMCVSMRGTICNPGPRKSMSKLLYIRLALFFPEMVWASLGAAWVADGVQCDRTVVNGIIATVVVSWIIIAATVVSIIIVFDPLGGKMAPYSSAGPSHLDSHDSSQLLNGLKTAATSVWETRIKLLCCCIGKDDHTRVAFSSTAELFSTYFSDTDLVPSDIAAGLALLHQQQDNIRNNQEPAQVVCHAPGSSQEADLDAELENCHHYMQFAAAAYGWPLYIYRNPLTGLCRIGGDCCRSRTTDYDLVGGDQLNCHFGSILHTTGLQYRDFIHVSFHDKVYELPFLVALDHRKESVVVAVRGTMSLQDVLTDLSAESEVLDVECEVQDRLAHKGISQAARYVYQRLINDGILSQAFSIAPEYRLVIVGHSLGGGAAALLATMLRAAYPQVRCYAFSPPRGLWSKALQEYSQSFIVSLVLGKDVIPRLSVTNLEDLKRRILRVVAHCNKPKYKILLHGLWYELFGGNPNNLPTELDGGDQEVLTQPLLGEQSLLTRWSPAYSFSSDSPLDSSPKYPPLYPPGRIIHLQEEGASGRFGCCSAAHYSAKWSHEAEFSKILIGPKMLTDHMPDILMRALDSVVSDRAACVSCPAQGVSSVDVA
SKN-1 inh = C. elegans SKN-1 inhibition; C. elegans VP596 Pgst-4::GFP/RFP ratio, acrylamide-induced, 24 h; inhibition, % at 21.8 µM; 360,000 compounds, 0.49% hits;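 active = interference check ratio from 0.5 to 1.5 plus GFP to RFP signal ratio inhibition reaching or exceeding a fixed threshold, cut at about 30% in these data, passing the limit was not always enough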
hiPSC survival = hiPSC single-cell survival enhancement. ATPlite luminescence; 100% = ROCK inhibitor wells, 0% = DMSO. survival enhancement, % at 20 µM. 360,000 compounds, 0.044% hits. AID 602274; in the data active = survival enhancement above about 18%;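 note: cells exposed to compounds for 16 hours before the ATP read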
MT1-MMP act inh = inhibitors of human MT1-MMP activation. GFP/RFP ratio change, % at 20 µM. AID 651647. P50281. HT1080 RFP-PRO-GFP cells, GFP/RFP ratio fluorescence, overnight; percent of plate control window, DMSO zero. 360,000 compounds, 0.061% hits;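 active = GFP/RFP ratio change of at least 30% with cell ATP level not reduced by more than half and red fluorescence within 50% of control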
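Assay system – RFP-PRO-GFP reporter HT1080 cells · Compound dosing – single dose of 20 µM compound, 1% DMSO final · Incubation – overnight compound exposure at 37 °C · Measure – GFP/RFP fluorescence ratio · Benchmarks – DMSO wells and RFP-L50D-GFP cells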
* marks the source's active call; other numbers are inactive results; x = no result shown.

SMILES	rRNA inh HTS	Cneo AK release	DAGLB inh	SKN-1 inh	hiPSC survival	MT1-MMP act inh
COc1ccc(NC(=O)c2ccc3[nH]c(C)c(C)c3c2)c(OC)c1	-15*	-1	-1	-8	1	3
N#Cc1nc(N2CCOCC2)nc(N2CCOCC2)n1	x	5	0	36*	-2	2
C[C@@H]1CN([C@@H](C)CO)C(=O)c2cc(NC(=O)CCCN(C)C)ccc2O[C@H]1CN(C)C(=O)NC1CCCCC1	-1	2	x	x	x	x
C[C@H]1CN([C@@H](C)CO)S(=O)(=O)c2ccc(-c3cccc(C#N)c3)cc2O[C@H]1CN(C)Cc1cccc(F)c1	1	-2	x	x	x	x
CCOc1ccc(NC(=O)N(CCC(C)C)C2CCN(C(C)=O)CC2)cc1	x	2	-2	0	6	2
O=C(NCc1ccc(F)cc1)C1C2C=CC3(CN(Cc4cccnc4)C(=O)C13)O2 (stereo not drawn)	x	116*	2	-8	2	2
COc1ccc(CNc2nc(=S)[nH]c3cc(OC)c(OC)cc23)cc1	6	0	-1	5	0	3
CO[C@@H]1CN(C)C(=O)c2cc(NS(=O)(=O)c3ccccc3)ccc2OC[C@H](C)N(C(=O)NC(C)C)C[C@@H]1C	0	-1	x	x	x	x
CCS(=O)(=O)Nc1ccc2c(c1)C(=O)N(C)C[C@H](OC)[C@H](C)CN(C)[C@@H](C)CO2	1	-3	x	x	x	x
Cc1ccc2nc(-c3ccc(N)cc3)sc2c1	-44*	-18	x	42*	-1	-3
Cc1cc(C(=O)Nc2cccc3c2O[C@@H](CN(C)Cc2ccc(C(F)(F)F)cc2)[C@H](C)CN([C@@H](C)CO)C3=O)n(C)n1	-3	6	x	x	x	x
COCCn1nnnc1C(c1cccs1)N1CCN(c2nc3ccccc3s2)CC1 (stereo not drawn)	-22*	-1	1	18	-1	1
O=C1N=C(N2CCN(c3ccccc3)CC2)S/C1=C\c1ccco1	-9	x	5	9	4	-4
CC=Cc1ccc2n(c1=O)C[C@H]1[C@H](CO)[C@@H](C(=O)NCc3cccc(OC)c3)N[C@@H]21 (mixture of isomers)	0	-3	x	x	x	x
CN1Cc2c(N3CCOCC3)nc3sc(C(=O)c4ccccc4)c(N)c3c2CC1(C)C	-36*	x	3	-10	-1	-2
CN1C(=O)/C(=C/C=C2\SCCN2C)N(C)C1=S	11	2	10	47*	2	26
CC[C@]1(C(=O)OC)[C@H]2C(=O)N(Cc3ccccc3)C(=O)[C@H]2[C@H]2CN=C(SCc3ccc(C(=O)OC)cc3)N21	-26*	2	-3	3	-1	0
COc1cccc(N2CCN(c3ccc(S(=O)(=O)N4CCN(C)CC4)cc3[N+](=O)[O-])CC2)c1	-23*	x	2	16	0	7
COCC(=O)N1C[C@@H](C)[C@H](OC)CN(C)C(=O)c2ccc(NC(=O)NC(C)C)cc2OC[C@H]1C	6	-5	x	x	x	x
Cc1ccc(-c2cc(C(=O)O)c3ccccc3n2)s1	-4	-8	1	4	0	-3
O=C1c2cc(S(=O)(=O)NCCO)ccc2-c2ccc(S(=O)(=O)NCCO)cc21	20	x	0	0	-3	-1
O=C(CCc1c[nH]c2ccccc12)N1CCN(c2ccc(O)cc2)CC1	-29*	x	-1	5	2	-6
[O-]C1=N/[N+](=C/c2ccccc2)CC1	9	0	0	7	0	1
Cc1ccc(/C=C2/SC(=Nc3ccc(F)cc3)NC2=O)s1	7	3	-3	40*	0	-35
CN(C)C(CNC(=O)c1ccc([N+](=O)[O-])cc1Cl)c1ccco1 (stereo not drawn)	1	-1	4	12	0	-1
SMILES	rRNA inh HTS	Cneo AK release	DAGLB inh	SKN-1 inh	hiPSC survival	MT1-MMP act inh
O=C(CCN1C(=O)/C(=C\c2ccccc2Cl)SC1=S)Nc1cccnc1	-1	3	0	0	0	8
O=C(O)c1ccc(N/N=C/c2cn(Cc3ccc(F)cc3)c3ccccc23)cc1	-34*	0	5	-11	0	-7
COc1ccc2c(c1)c(C(C)=O)c(C)n2-c1ccccc1OC	-36*	x	-2	-1	-1	0
CCOC(=O)Cc1csc(NC(=O)Cc2ccc(Cl)cc2)n1	-22*	x	1	-11	0	1
Cc1noc(C)c1S(=O)(=O)N(C)C[C@H]1Oc2ccc(NC(=O)CCN3CCOCC3)cc2CC(=O)N([C@H](C)CO)C[C@@H]1C	2	x	x	x	x	x
O=C(CN1C(=O)S/C(=C\C=C\c2ccccc2)C1=O)Nc1ccccc1C(=O)O	-30	x	14	2	0	7
O=C1C(=O)c2ccccc2C(O)=C1c1cccc([N+](=O)[O-])c1	-24*	1	x	27	0	15
COc1cc(OC)c(OC)cc1/C=C/c1cc(C(=O)O)c2ccccc2n1	-30*	x	-3	-2	1	0
COc1ccc(/C=C/C(=O)NC(=S)Nc2cc([N+](=O)[O-])ccc2O)cc1OC	-17*	x	14	-1	1	2
COC(=O)c1c(NC(=S)NN2CCN(C)CC2)sc2c1CCC(C)C2 (stereo not drawn)	-55	x	0	35*	-4	-9
C[C@H](O)C#Cc1cnc2c(c1)C(=O)N([C@@H](C)CO)C[C@@H](C)[C@@H](CN(C)C(=O)c1ccc(F)cc1)O2	2	-14	x	x	x	x
C[C@@H](NC(=O)C[C@@H]1CC[C@H]2[C@@H](COC[C@H](O)CN2C(=O)Nc2cc(Cl)cc(Cl)c2)O1)c1ccccc1	-25	-2	x	x	x	x
CCC(=O)N1CC2(C1)CN(C(=O)CC)[C@H](CO)c1[nH]c3cc(OC)ccc3c12	7	x	x	x	x	x
Cc1c(C)n(CC(O)CN2CCCCCC2)c2ccccc12 (stereo not drawn)	x	-3	-1	0	-1	1
CCc1cc(/C(Cc2ccccn2)=N\O)c(O)cc1O	-33*	-1	-3	-16	-1	5
O=C(Cc1csc(NC(=O)Nc2ccc(Cl)cc2)n1)NCc1cccnc1	-32*	-5	1	-4	0	6
Cc1[nH]c2ccccc2c1N=Nc1ccc(F)cc1	-52	x	1	87*	0	-2
